The results in this text go back to ChEMBL document CHEMBL4477233, “Discovery of novel TAOK2 inhibitor scaffolds from high-throughput screening” (Bioorg Med Chem Lett, 2016).

Assay [1] has as its target T1, Serine/threonine-protein kinase TAO2 (Homo sapiens) (UniProt Q9UL54).
T1 sequence (whole entry): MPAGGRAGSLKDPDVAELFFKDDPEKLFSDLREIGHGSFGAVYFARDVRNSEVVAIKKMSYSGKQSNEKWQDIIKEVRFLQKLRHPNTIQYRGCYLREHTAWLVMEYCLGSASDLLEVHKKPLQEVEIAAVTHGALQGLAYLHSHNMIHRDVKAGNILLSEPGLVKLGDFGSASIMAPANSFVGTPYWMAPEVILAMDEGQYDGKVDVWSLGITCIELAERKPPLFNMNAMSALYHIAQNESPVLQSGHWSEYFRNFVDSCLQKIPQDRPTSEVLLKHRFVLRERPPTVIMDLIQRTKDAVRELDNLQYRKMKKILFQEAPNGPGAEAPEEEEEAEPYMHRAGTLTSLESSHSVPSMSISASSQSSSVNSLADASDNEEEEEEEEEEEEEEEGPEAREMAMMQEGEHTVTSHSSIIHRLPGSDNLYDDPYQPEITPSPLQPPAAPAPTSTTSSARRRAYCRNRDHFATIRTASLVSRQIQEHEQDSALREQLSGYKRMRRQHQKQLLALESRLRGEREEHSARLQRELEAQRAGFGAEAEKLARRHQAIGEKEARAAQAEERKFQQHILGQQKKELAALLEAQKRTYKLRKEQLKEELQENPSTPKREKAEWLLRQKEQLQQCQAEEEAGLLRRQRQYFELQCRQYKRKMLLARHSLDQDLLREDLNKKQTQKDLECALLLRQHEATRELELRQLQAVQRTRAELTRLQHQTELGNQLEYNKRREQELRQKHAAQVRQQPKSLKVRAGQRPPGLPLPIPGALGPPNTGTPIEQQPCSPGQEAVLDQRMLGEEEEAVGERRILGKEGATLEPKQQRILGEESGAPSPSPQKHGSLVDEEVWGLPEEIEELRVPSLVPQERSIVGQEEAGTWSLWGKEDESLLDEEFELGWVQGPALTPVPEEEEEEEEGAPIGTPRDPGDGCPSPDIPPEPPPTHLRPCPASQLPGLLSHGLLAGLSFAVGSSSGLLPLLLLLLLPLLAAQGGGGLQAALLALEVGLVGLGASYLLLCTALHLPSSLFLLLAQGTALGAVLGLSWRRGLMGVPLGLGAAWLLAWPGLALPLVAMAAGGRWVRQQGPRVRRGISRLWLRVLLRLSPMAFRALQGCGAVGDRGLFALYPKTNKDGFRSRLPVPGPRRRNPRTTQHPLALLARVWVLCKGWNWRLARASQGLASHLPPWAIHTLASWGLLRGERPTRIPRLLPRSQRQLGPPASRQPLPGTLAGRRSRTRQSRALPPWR
Put plainly: Inhibition of TAOK2 in human U2OS cells assessed as inhibition of cellular autophagy measured as GFP-LC3 accumulation at 50 uM after 24 hrs by flow cytometric analysis. Format: cell-based. An outline of the steps: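 U2OS cells stably expressing GFP–LC3 were exposed to compound at 50 µM in the medium for 24 h. GFP fluorescence was read by flow cytometry. The median value from 20,000 cells per condition was normalized to DMSO vehicle within each experiment. Data are mean + SD of >2 independent experiments, compared with vehicle by unpaired t test.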

Assay [2] concerns the target T2, Mitogen-activated protein kinase kinase kinase 5 (Homo sapiens) (UniProt Q99683).
T2 sequence (whole entry): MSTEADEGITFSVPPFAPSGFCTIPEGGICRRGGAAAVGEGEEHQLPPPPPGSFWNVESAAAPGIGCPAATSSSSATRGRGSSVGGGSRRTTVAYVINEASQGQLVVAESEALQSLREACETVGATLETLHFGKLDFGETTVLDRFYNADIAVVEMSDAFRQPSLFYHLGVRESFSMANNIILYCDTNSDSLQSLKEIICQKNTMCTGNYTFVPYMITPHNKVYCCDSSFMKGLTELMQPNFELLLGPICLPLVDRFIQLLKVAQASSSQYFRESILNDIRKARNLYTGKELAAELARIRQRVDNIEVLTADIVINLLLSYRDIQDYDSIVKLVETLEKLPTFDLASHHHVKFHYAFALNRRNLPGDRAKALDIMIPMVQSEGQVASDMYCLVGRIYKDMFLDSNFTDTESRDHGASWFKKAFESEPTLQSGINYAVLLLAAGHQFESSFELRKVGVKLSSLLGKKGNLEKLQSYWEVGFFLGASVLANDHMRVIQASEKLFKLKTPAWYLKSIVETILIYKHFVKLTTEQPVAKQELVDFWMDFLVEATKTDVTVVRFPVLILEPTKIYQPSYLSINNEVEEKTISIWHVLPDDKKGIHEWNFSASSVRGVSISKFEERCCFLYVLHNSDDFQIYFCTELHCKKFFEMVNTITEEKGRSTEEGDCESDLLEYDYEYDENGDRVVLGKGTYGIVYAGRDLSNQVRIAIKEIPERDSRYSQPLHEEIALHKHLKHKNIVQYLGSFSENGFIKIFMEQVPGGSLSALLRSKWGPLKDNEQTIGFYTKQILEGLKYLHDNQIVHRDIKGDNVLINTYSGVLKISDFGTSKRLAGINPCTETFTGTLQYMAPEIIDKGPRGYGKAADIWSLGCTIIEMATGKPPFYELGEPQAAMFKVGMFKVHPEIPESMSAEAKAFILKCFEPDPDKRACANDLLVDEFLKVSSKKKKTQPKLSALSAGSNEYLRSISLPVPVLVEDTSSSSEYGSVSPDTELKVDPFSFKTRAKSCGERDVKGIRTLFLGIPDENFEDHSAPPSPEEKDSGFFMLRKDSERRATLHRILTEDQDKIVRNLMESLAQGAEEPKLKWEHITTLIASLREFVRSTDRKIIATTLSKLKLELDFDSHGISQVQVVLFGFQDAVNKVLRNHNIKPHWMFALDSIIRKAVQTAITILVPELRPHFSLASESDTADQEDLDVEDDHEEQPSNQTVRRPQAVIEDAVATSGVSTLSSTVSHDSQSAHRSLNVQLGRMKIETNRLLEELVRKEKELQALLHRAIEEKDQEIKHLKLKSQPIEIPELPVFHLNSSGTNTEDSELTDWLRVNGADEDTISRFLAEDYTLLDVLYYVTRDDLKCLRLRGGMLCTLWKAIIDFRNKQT
Put plainly: Binding affinity to ASK1 (unknown origin) assessed as change in melting temperature at 1 uM by SYPRO orange dye-based DSF analysis. Put shortly: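 Differential scanning fluorimetry: each compound's melting-temperature shift (ΔTm, °C) was measured on the kinase protein. Compounds giving a TAOK2 ΔTm above 0.5 °C were also run against p38 and ASK1. Selectivity (ΔΔTm) was taken as the TAOK2 ΔTm minus the p38 or ASK1 ΔTm.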
For orientation: DSF heats the sample and reads unfolding from a dye or from intrinsic fluorescence.

The source made the active and inactive calls. No cut-off for these calls is given here.

Turning to `O=C(NCC1COc2ccccc2O1)c1ccc(NC(=O)c2ccco2)cc1` (stereo unspecified), the inhibition entry in assay [1] was “Active”. The ΔTm in assay [2] was 1.2 °C.
The corresponding values for `CCC(=O)Nc1nc(C)c(-c2csc(Nc3cc(OC)ccc3OC)n2)s1` are “Active” and 2.7 °C.
For `CS(=O)(=O)c1ccc2nc(NC(=O)CCCOc3ccc(Cl)cc3)sc2c1`, the inhibition result in assay [1] is “Active”. For the same molecule, in assay [2], the ΔTm is 1.2 °C.
The matching figures for `CCOCCCn1c(=S)[nH]c2cc(C(=O)NCC3COc4ccccc4O3)ccc2c1=O` (stereo unspecified): “Active” and 2.1 °C.
The corresponding values for `Cc1ccc(NCCCC(=O)N/N=C/c2cc(Br)cc(Br)c2O)cc1` are “Active” and 1.2 °C.
The matching figures for `c1cc2[nH]c3c(c2c2nonc12)CCCC3`: “Active” and 0 °C.
As for `O=C(O)c1cc(-c2ccc(-c3ccccc3[N+](=O)[O-])o2)nc2ccc3ccccc3c12`, the inhibition result in assay [1] is “Active”. The ΔTm in assay [2] was determined as 1.7 °C.
For `Cc1ccc(C(=O)CSc2nnc(-c3ccncc3)[nH]2)c(C)c1`, the inhibition entry in assay [1] was “Active”. In addition, the ΔTm in assay [2] came to 0.4 °C.

One may read the ΔTm as the shift of the melting midpoint relative to a reference.
